# Data taken from ChEMBL document CHEMBL4007456, “Heterocyclyl Tetracyclines. 1. 7-Trifluoromethyl-8-Pyrrolidinyltetracyclines: Potent, Broad Spectrum Antibacterial Agents with Enhanced Activity against Pseudomonas aeruginosa” (2017).
# System: Klebsiella pneumoniae
# Test: Antibacterial activity against gram-negative Klebsiella pneumoniae KP457 harboring blacTX-M-15 extended spectrum beta-lactamase gene by CLSI method
# Type: functional
# Procedure, shortened: (§1)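 CLSI broth microdilution MIC in fresh cation-adjusted Mueller Hinton broth, supplemented with defibrinated horse blood where appropriate. Compounds serially diluted in sterile deionized water. Runs accepted when comparator antibiotics against ATCC quality-control strains fell within recommended ranges.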
row,Structure (SMILES),MIC
1,COc1c(C2CCCN2)cc(O)c2c1C[C@H]1C[C@H]3[C@H](N(C)C)C(O)=C(C(N)=O)C(=O)[C@@]3(O)C(O)=C1C2=O (stereo partly specified),2 µg/mL
2,CN(C)[C@@H]1C(O)=C(C(N)=O)C(=O)[C@@]2(O)C(O)=C3C(=O)c4c(O)cc([C@@H]5CCCN5C)c(C(F)(F)F)c4C[C@H]3C[C@@H]12,2 µg/mL

# System: Enterobacter cloacae
# Test: Antibacterial activity against gram-negative Enterobacter cloacae EC1603 harboring tet(A) by CLSI method
# Type: functional
# Procedure, shortened: as §1
row,Structure (SMILES),MIC
1,COc1c(C2CCCN2)cc(O)c2c1C[C@H]1C[C@H]3[C@H](N(C)C)C(O)=C(C(N)=O)C(=O)[C@@]3(O)C(O)=C1C2=O (stereo partly specified),> 32 µg/mL

# System: Staphylococcus aureus
# Test: Antibacterial activity against gram-positive Staphylococcus aureus SA158 harboring tet(K) by CLSI method
# Type: functional
# Procedure, shortened: as §1
row,Structure (SMILES),MIC
1,COc1c(C2CCCN2)cc(O)c2c1C[C@H]1C[C@H]3[C@H](N(C)C)C(O)=C(C(N)=O)C(=O)[C@@]3(O)C(O)=C1C2=O (stereo partly specified),2 µg/mL
2,CN(C)[C@@H]1C(O)=C(C(N)=O)C(=O)[C@@]2(O)C(O)=C3C(=O)c4c(O)cc([C@@H]5CCCN5C)c(C(F)(F)F)c4C[C@H]3C[C@@H]12,≤ 0.0156 µg/mL

# System: Burkholderia cenocepacia
# Test: Antibacterial activity against gram-negative Burkholderia cenocepacia BC240 by CLSI method
# Type: functional
# Procedure, shortened: (§2)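 Defibrinated horse blood added where appropriate. Compounds serially diluted in sterile deionized water. Strains from ATCC unless otherwise noted. Runs accepted when comparator antibiotics fell within QC ranges for ATCC quality control strains.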
row,Structure (SMILES),MIC
1,COc1c(C2CCCN2)cc(O)c2c1C[C@H]1C[C@H]3[C@H](N(C)C)C(O)=C(C(N)=O)C(=O)[C@@]3(O)C(O)=C1C2=O (stereo partly specified),> 32 µg/mL
2,CN(C)[C@@H]1C(O)=C(C(N)=O)C(=O)[C@@]2(O)C(O)=C3C(=O)c4c(O)cc([C@@H]5CCCN5C)c(C(F)(F)F)c4C[C@H]3C[C@@H]12,4 µg/mL

# System: Enterococcus faecalis
# Test: Antibacterial activity against gram-positive Enterococcus faecalis EFs327 harboring tet(M) by CLSI method
# Type: functional
# Procedure, shortened: as §1
row,Structure (SMILES),MIC
1,COc1c(C2CCCN2)cc(O)c2c1C[C@H]1C[C@H]3[C@H](N(C)C)C(O)=C(C(N)=O)C(=O)[C@@]3(O)C(O)=C1C2=O (stereo partly specified),32 µg/mL

# System: Streptococcus pneumoniae
# Test: Antibacterial activity against gram-positive Streptococcus pneumoniae SP160 harboring tet(M) by CLSI method
# Type: functional
# Procedure, shortened: as §1
row,Structure (SMILES),MIC
1,COc1c(C2CCCN2)cc(O)c2c1C[C@H]1C[C@H]3[C@H](N(C)C)C(O)=C(C(N)=O)C(=O)[C@@]3(O)C(O)=C1C2=O (stereo partly specified),4 µg/mL
2,CN(C)[C@@H]1C(O)=C(C(N)=O)C(=O)[C@@]2(O)C(O)=C3C(=O)c4c(O)cc([C@@H]5CCCN5C)c(C(F)(F)F)c4C[C@H]3C[C@@H]12,≤ 0.0156 µg/mL

# System: Escherichia coli
# Test: Antibacterial activity against gram-negative Escherichia coli EC107 by CLSI method
# Type: functional
# Procedure, shortened: as §2, with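 “Broth microdilution MIC per CLSI in cation-adjusted Mueller Hinton broth, prepared fresh and held at 4 °C. Defibrinated” for “Defibrinated”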
row,Structure (SMILES),MIC
1,COc1c(C2CCCN2)cc(O)c2c1C[C@H]1C[C@H]3[C@H](N(C)C)C(O)=C(C(N)=O)C(=O)[C@@]3(O)C(O)=C1C2=O (stereo partly specified),2 µg/mL
2,CN(C)[C@@H]1C(O)=C(C(N)=O)C(=O)[C@@]2(O)C(O)=C3C(=O)c4c(O)cc([C@@H]5CCCN5C)c(C(F)(F)F)c4C[C@H]3C[C@@H]12,0.0312 µg/mL

# System: Staphylococcus aureus
# Test: Antibacterial activity against gram-positive Staphylococcus aureus SA101 by CLSI method
# Type: functional
# Procedure, shortened: as §2, with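 “Broth microdilution MIC per CLSI in cation-adjusted Mueller Hinton broth, prepared fresh and held at 4 °C. Defibrinated” for “Defibrinated”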
row,Structure (SMILES),MIC
1,COc1c(C2CCCN2)cc(O)c2c1C[C@H]1C[C@H]3[C@H](N(C)C)C(O)=C(C(N)=O)C(=O)[C@@]3(O)C(O)=C1C2=O (stereo partly specified),8 µg/mL
2,CN(C)[C@@H]1C(O)=C(C(N)=O)C(=O)[C@@]2(O)C(O)=C3C(=O)c4c(O)cc([C@@H]5CCCN5C)c(C(F)(F)F)c4C[C@H]3C[C@@H]12,0.125 µg/mL

# System: Staphylococcus aureus
# Test: Antibacterial activity against gram-positive Staphylococcus aureus SA161 harboring tet(M) by CLSI method
# Type: functional
# Procedure, shortened: as §1
row,Structure (SMILES),MIC
1,COc1c(C2CCCN2)cc(O)c2c1C[C@H]1C[C@H]3[C@H](N(C)C)C(O)=C(C(N)=O)C(=O)[C@@]3(O)C(O)=C1C2=O (stereo partly specified),> 32 µg/mL
2,CN(C)[C@@H]1C(O)=C(C(N)=O)C(=O)[C@@]2(O)C(O)=C3C(=O)c4c(O)cc([C@@H]5CCCN5C)c(C(F)(F)F)c4C[C@H]3C[C@@H]12,2 µg/mL

# System: Stenotrophomonas maltophilia
# Test: Antibacterial activity against gram-negative Stenotrophomonas maltophilia SM256 by CLSI method
# Type: functional
# Procedure, shortened: as §2, with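 “Broth microdilution MIC per CLSI in cation-adjusted Mueller Hinton broth, prepared fresh and held at 4 °C. Defibrinated” for “Defibrinated”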
row,Structure (SMILES),MIC
1,COc1c(C2CCCN2)cc(O)c2c1C[C@H]1C[C@H]3[C@H](N(C)C)C(O)=C(C(N)=O)C(=O)[C@@]3(O)C(O)=C1C2=O (stereo partly specified),> 32 µg/mL
2,CN(C)[C@@H]1C(O)=C(C(N)=O)C(=O)[C@@]2(O)C(O)=C3C(=O)c4c(O)cc([C@@H]5CCCN5C)c(C(F)(F)F)c4C[C@H]3C[C@@H]12,0.125 µg/mL

# System: Enterococcus faecium
# Test: Antibacterial activity against gram-positive Enterococcus faecium EFm404 harboring tet(M) by CLSI method
# Type: functional
# Procedure, shortened: as §1
row,Structure (SMILES),MIC
1,COc1c(C2CCCN2)cc(O)c2c1C[C@H]1C[C@H]3[C@H](N(C)C)C(O)=C(C(N)=O)C(=O)[C@@]3(O)C(O)=C1C2=O (stereo partly specified),16 µg/mL

# System: Escherichia coli
# Test: Antibacterial activity against gram-negative Escherichia coli EC155 harboring tet(A) by CLSI method
# Type: functional
# Procedure, shortened: as §1
row,Structure (SMILES),MIC
1,COc1c(C2CCCN2)cc(O)c2c1C[C@H]1C[C@H]3[C@H](N(C)C)C(O)=C(C(N)=O)C(=O)[C@@]3(O)C(O)=C1C2=O (stereo partly specified),> 32 µg/mL
2,CN(C)[C@@H]1C(O)=C(C(N)=O)C(=O)[C@@]2(O)C(O)=C3C(=O)c4c(O)cc([C@@H]5CCCN5C)c(C(F)(F)F)c4C[C@H]3C[C@@H]12,0.5 µg/mL

# System: Acinetobacter baumannii
# Test: Antibacterial activity against gram-negative Acinetobacter baumannii AB250 by CLSI method
# Type: functional
# Procedure, shortened: as §2, with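 “Broth microdilution MIC per CLSI in cation-adjusted Mueller Hinton broth, prepared fresh and held at 4 °C. Defibrinated” for “Defibrinated”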
row,Structure (SMILES),MIC
1,COc1c(C2CCCN2)cc(O)c2c1C[C@H]1C[C@H]3[C@H](N(C)C)C(O)=C(C(N)=O)C(=O)[C@@]3(O)C(O)=C1C2=O (stereo partly specified),> 32 µg/mL
2,CN(C)[C@@H]1C(O)=C(C(N)=O)C(=O)[C@@]2(O)C(O)=C3C(=O)c4c(O)cc([C@@H]5CCCN5C)c(C(F)(F)F)c4C[C@H]3C[C@@H]12,0.25 µg/mL

# System: Pseudomonas aeruginosa
# Test: Antibacterial activity against gram-negative Pseudomonas aeruginosa PA555 by CLSI method
# Type: functional
# Procedure, shortened: as §2, with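 “Broth microdilution MIC per CLSI in cation-adjusted Mueller Hinton broth, prepared fresh and held at 4 °C. Defibrinated” for “Defibrinated”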
row,Structure (SMILES),MIC
1,COc1c(C2CCCN2)cc(O)c2c1C[C@H]1C[C@H]3[C@H](N(C)C)C(O)=C(C(N)=O)C(=O)[C@@]3(O)C(O)=C1C2=O (stereo partly specified),32 µg/mL
2,CN(C)[C@@H]1C(O)=C(C(N)=O)C(=O)[C@@]2(O)C(O)=C3C(=O)c4c(O)cc([C@@H]5CCCN5C)c(C(F)(F)F)c4C[C@H]3C[C@@H]12,8 µg/mL

# System: Proteus mirabilis
# Test: Antibacterial activity against gram-negative Proteus mirabilis PM385 by CLSI method
# Type: functional
# Procedure, shortened: as §2, with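 “Broth microdilution MIC per CLSI in cation-adjusted Mueller Hinton broth, prepared fresh and held at 4 °C. Defibrinated” for “Defibrinated”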
row,Structure (SMILES),MIC
1,COc1c(C2CCCN2)cc(O)c2c1C[C@H]1C[C@H]3[C@H](N(C)C)C(O)=C(C(N)=O)C(=O)[C@@]3(O)C(O)=C1C2=O (stereo partly specified),4 µg/mL
